Data as given in ChEMBL document CHEMBL4402517, “Rational modification of Mannich base-type derivatives as novel antichagasic compounds: Synthesis, in vitro and in vivo evaluation” (Bioorg Med Chem, 2019).

Columns and labels:
[1] = (§1) Toxicity in BALB/c mouse infected with Trypanosoma cruzi MHOM/Pe/2011/Arequipa;DTU 5 bloodstream trypomastigote assessed as change in serum alanine aminotransferase level in acute phase at 20 mg/kg/day, po administered for 5 consecutive days starting from day 8 post infection and measured on day 100 post infection by biochemical analysis relative to control; assay type: organism-based; settings: in vivo
Summary of the method: (§2)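 Female BALB/c mice (10–12 weeks, 14–20 g; groups of three) were infected i.p. with 5 × 10^5 Arequipa bloodstream trypomastigotes. Dosing was oral at 20 mg/kg/day for 5 days, from day 8 pi (acute) or day 70 pi (chronic), as a 2 mg/ml suspension in 5% DMSO/0.5% HPMC; controls received vehicle. Cyclophosphamide 200 mg/kg i.p. was given at day 80 pi. Serum was collected 2 days post-treatment and at necropsy by cardiac puncture and compared with infected untreated controls.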

[2] = Genotoxicity in Salmonella typhimurium TA1535 harboring pSK1002 assessed as umu gene induction at 0.001 mg/ml in absence of Sprague-Dawley rat liver S9 fraction metabolic activation by SOS/umu assay relative to control; assay type: toxicity; settings: salmonella enterica subsp. enterica serovar typhimurium, read-out: FC
Summary of the method: (§3)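 umu induction in S. typhimurium TA1535/pSK1002, with or without S9 mix, in 96-well format. β-galactosidase read colorimetrically with ONPG substrate. Output given as relative units and induction factor (IF). The run is valid if positive controls reach IF ≥2. A compound counts as genotoxic at IF ≥2 at a concentration giving ≥80% bacterial survival.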

[3] = as §1, with “lactate dehydrogenase” for “alanine aminotransferase”; assay type: organism-based; settings: in vivo; summary of the method: as §2
[4] = Genotoxicity in Salmonella typhimurium TA1535 harboring pSK1002 assessed as survival at 0.25 mg/ml in presence of Sprague-Dawley rat liver S9 fraction metabolic activation by SOS/umu assay relative to control; assay type: toxicity, subcellular; settings: salmonella enterica subsp. enterica serovar typhimurium, read-out: Survival
Summary of the method: (§4)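 Survival of S. typhimurium TA1535/pSK1002 exposed to a range of compound concentrations with or without S9 mix in 96-well format. Survival percentage measured as the cytotoxicity arm of the SOS/umu test. Concentrations with survival ≥80% are counted as non-cytotoxic.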

[5] = Genotoxicity in Salmonella typhimurium TA1535 harboring pSK1002 assessed as survival at 0.016 mg/ml in presence of Sprague-Dawley rat liver S9 fraction metabolic activation by SOS/umu assay relative to control; assay type: toxicity, subcellular; settings: salmonella enterica subsp. enterica serovar typhimurium, read-out: Survival; summary of the method: as §4
[6] = Genotoxicity in Salmonella typhimurium TA1535 harboring pSK1002 assessed as survival at 0.008 mg/ml in absence of Sprague-Dawley rat liver S9 fraction metabolic activation by SOS/umu assay relative to control; assay type: toxicity; settings: salmonella enterica subsp. enterica serovar typhimurium, read-out: Survival; summary of the method: as §4
[7] = as §1, with “aspartate” for “alanine”, “assay” for “analysis”; assay type: organism-based; settings: in vivo; summary of the method: as §2
[8] = (§5) Toxicity in BALB/c mouse infected with Trypanosoma cruzi MHOM/Pe/2011/Arequipa;DTU 5 bloodstream trypomastigote assessed as decrease in serum uric acid level in chronic phase at 20 mg/kg/day, po administered for 5 consecutive days starting from day 70 post infection measured on day 100 post infection relative to control; assay type: organism-based; design: scale not given: the % may be the effect or the level left; settings: in vivo; summary of the method: as §2
[9] = as §1, with “decrease” for “change”, “creatine kinase muscle to brain ratio” for “alanine aminotransferase”; assay type: organism-based; design: scale not given: the % may be the effect or the level left; settings: in vivo; summary of the method: as §2
[10] = Genotoxicity in Salmonella typhimurium TA1535 harboring pSK1002 assessed as umu gene induction at 0.016 mg/ml in presence of Sprague-Dawley rat liver S9 fraction metabolic activation by SOS/umu assay relative to control; assay type: toxicity, subcellular; settings: salmonella enterica subsp. enterica serovar typhimurium, read-out: FC; summary of the method: as §3
[11] = Genotoxicity in Salmonella typhimurium TA1535 harboring pSK1002 assessed as survival at 0.002 mg/ml in absence of Sprague-Dawley rat liver S9 fraction metabolic activation by SOS/umu assay relative to control; assay type: toxicity; settings: salmonella enterica subsp. enterica serovar typhimurium, read-out: Survival
Summary of the method: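 Salmonella typhimurium TA1535/pSK1002 was exposed to compounds at several concentrations with or without S9 mix, and bacterial survival % was measured. β-galactosidase induction was measured colorimetrically with ONPG substrate. Genotoxicity was counted where IF ≥ 2 at ≥80% survival; runs were valid if positive controls reached IF ≥ 2.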

[12] = Genotoxicity in Salmonella typhimurium TA1535 harboring pSK1002 assessed as umu gene induction at 0.125 mg/ml in absence of Sprague-Dawley rat liver S9 fraction metabolic activation by SOS/umu assay relative to control; assay type: toxicity; settings: salmonella enterica subsp. enterica serovar typhimurium, read-out: FC; summary of the method: as §3
[13] = (§6) Toxicity in BALB/c mouse infected with Trypanosoma cruzi MHOM/Pe/2011/Arequipa;DTU 5 bloodstream trypomastigote assessed as decrease in serum uric acid level in chronic phase at 20 mg/kg/day, po administered for 5 consecutive days starting from day 70 post infection and measured at day 76 post infection relative to control; assay type: organism-based; design: scale not given: the % may be the effect or the level left; settings: in vivo; summary of the method: as §2
[14] = Genotoxicity in Salmonella typhimurium TA1535 harboring pSK1002 assessed as survival at 1 mg/ml in presence of Sprague-Dawley rat liver S9 fraction metabolic activation by SOS/umu assay relative to control; assay type: toxicity, subcellular; settings: salmonella enterica subsp. enterica serovar typhimurium, read-out: Survival; summary of the method: as §4
[15] = Genotoxicity in Salmonella typhimurium TA1535 harboring pSK1002 assessed as umu gene induction at 0.063 mg/ml in presence of Sprague-Dawley rat liver S9 fraction metabolic activation by SOS/umu assay relative to control; assay type: toxicity, subcellular; settings: salmonella enterica subsp. enterica serovar typhimurium, read-out: FC; summary of the method: as §3
[16] = Genotoxicity in Salmonella typhimurium TA1535 harboring pSK1002 assessed as umu gene induction at 0.125 mg/ml in presence of Sprague-Dawley rat liver S9 fraction metabolic activation by SOS/umu assay relative to control; assay type: toxicity, subcellular; settings: salmonella enterica subsp. enterica serovar typhimurium, read-out: FC; summary of the method: as §3
[17] = Genotoxicity in Salmonella typhimurium TA1535 harboring pSK1002 assessed as umu gene induction at 0.25 mg/ml in presence of Sprague-Dawley rat liver S9 fraction metabolic activation by SOS/umu assay relative to control; assay type: toxicity, subcellular; settings: salmonella enterica subsp. enterica serovar typhimurium, read-out: FC; summary of the method: as §3
[18] = Genotoxicity in Salmonella typhimurium TA1535 harboring pSK1002 assessed as umu gene induction at 0.031 mg/ml in absence of Sprague-Dawley rat liver S9 fraction metabolic activation by SOS/umu assay relative to control; assay type: toxicity; settings: salmonella enterica subsp. enterica serovar typhimurium, read-out: FC; summary of the method: as §3
[19] = Genotoxicity in Salmonella typhimurium TA1535 harboring pSK1002 assessed as survival at 0.25 mg/ml in absence of Sprague-Dawley rat liver S9 fraction metabolic activation after by SOS/umu assay relative to control; assay type: toxicity; settings: salmonella enterica subsp. enterica serovar typhimurium, read-out: Survival; summary of the method: as §4
[20] = as §5, with “lactate dehydrogenase” for “uric acid”; assay type: organism-based; design: scale not given: the % may be the effect or the level left; settings: in vivo; summary of the method: as §2
[21] = Genotoxicity in Salmonella typhimurium TA1535 harboring pSK1002 assessed as umu gene induction at 0.004 mg/ml in absence of Sprague-Dawley rat liver S9 fraction metabolic activation by SOS/umu assay relative to control; assay type: toxicity; settings: salmonella enterica subsp. enterica serovar typhimurium, read-out: FC; summary of the method: as §3
[22] = as §5, with “urea” for “uric acid”; assay type: organism-based; design: scale not given: the % may be the effect or the level left; settings: in vivo; summary of the method: as §2
[23] = Toxicity in BALB/c mouse infected with Trypanosoma cruzi MHOM/Pe/2011/Arequipa;DTU 5 bloodstream trypomastigote assessed as decrease in serum total bilirubin level in chronic phase at 20 mg/kg/day administered for 5 consecutive days starting from […] post infection and measured after 2 days of treatment by biochemical analysis (reference value: 0.25 mg/dl ); assay type: organism-based; design: scale not given: the % may be the effect or the level left; settings: in vivo, 48 h
[24] = as §6, with “urea” for “uric acid”; assay type: organism-based; design: scale not given: the % may be the effect or the level left; settings: in vivo; summary of the method: as §2

| Structure (SMILES) | Activity [1] [%] | fold induction at 0.001 mg/ml [2] | Activity [3] [%] | viability at 0.25 mg/ml [4] [%] | viability at 0.016 mg/ml [5] [%] | viability at 0.008 mg/ml [6] [%] | Activity [7] [%] | Activity [8] | Activity [9] | fold induction at 0.016 mg/ml [10] | viability at 0.002 mg/ml [11] [%] | fold induction at 0.125 mg/ml [12] | Activity [13] | viability at 1 mg/ml [14] [%] | fold induction at 0.063 mg/ml [15] | fold induction at 0.125 mg/ml [16] | fold induction at 0.25 mg/ml [17] | fold induction at 0.031 mg/ml [18] | viability at 0.25 mg/ml [19] [%] | Activity [20] | further results |
| --- | --- | --- | --- | --- | --- | --- | --- | --- | --- | --- | --- | --- | --- | --- | --- | --- | --- | --- | --- | --- | --- |
| O=C(CCN1CCN(c2ccc(C(F)(F)F)cc2)CC1)c1ccc(O)cc1 | > 10 | 0.91 | > 10 | 140 | 110 | 133 | > 10 | <= 10% | <= 30% | 0.79 | 116 | 0.7 | <= 20% | 216 | 0.85 | 0.63 | 0.63 | 0.66 | 149 | <= 30% | fold induction at 0.004 mg/ml [21]: 0.69 |
| O=C(CCN1CCN(c2ccc(Cl)cc2)CC1)c1ccc(O)cc1 | – | 0.83 | > 10 | 138 | 106 | 128 | > 10 | – | <= 20% | 0.84 | 109 | 0.45 | – | 213 | 0.87 | 0.84 | 0.63 | 0.7 | 152 | – | Activity [22]: <= 10%; Activity [23]: <= 10%; Activity [24]: <= 30%; fold induction at 0.004 mg/ml [21]: 0.68 |
| O=C(Cn1ccnc1[N+](=O)[O-])NCc1ccccc1 [BENZNIDAZOLE] | > 10 | – | – | – | – | – | – | <= 30% | – | – | – | – | <= 30% | – | – | – | – | – | – | <= 10% | Activity [22]: <= 30%; Activity [23]: <= 10%; Activity [24]: <= 20% |
